pIC50: −log10 of the molar value.
Assays:
[1] = system: Thromboxane A2 receptor (Cavia porcellus); assay: Inhibition of specific binding of [3H]U-46619 to TXA2/PGH2 receptor in guinea pig platelet membrane
[2] = system: Cavia porcellus; assay: The compound was tested in vivo for the inhibition of U-46619-induced bronchoconstriction in guinea pig, 1 hr after oral administration at a dose of 5 mg/Kg.; format: functional; details: PIG1, po
Summary of the method: (§1)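 Guinea pigs received drug suspended in 5% gum arabic orally 1 h before U-46619 challenge. The result is percent inhibition of bronchoconstriction versus control, tested with Dunnett's test.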

[3] = species on record: Homo sapiens; assay: Concentration required to reduced U-46619-induced aggregation of human platelet by 50%.; format: functional
Summary of the method: (§2)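 Healthy male volunteers, medication-free for at least 10 days, gave blood into 3.8% sodium citrate. PRP was adjusted to 400000 platelets/µL with PPP, preincubated at 37 °C for 2 min, then given drug or vehicle for 2 min. Aggregation was triggered with submaximal U-46619 (1–3 µM) and read photometrically (Born).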

[4] = species on record: Oryctolagus cuniculus; assay: Concentration required to reduced U-46619-induced contraction of the rabbit aorta by 50%.; format: functional
[5] = system: Cavia porcellus; assay: The compound was tested in vivo for the inhibition of U-46619-induced bronchoconstriction in guinea pig, 1 hr after oral administration at a dose of 0.31 mg/Kg.; format: functional; details: PIG1, po
Summary of the method: as §1

[6] = species on record: Homo sapiens; assay: Concentration required to reduced U-46619-induced aggregation of human platelet by 50%.(values in parentheses are 95% confidence limits); format: functional
Summary of the method: as §2

[7] = species on record: Oryctolagus cuniculus; assay: Concentration required to reduced U-46619-induced contraction of the rabbit aorta by 50%.(values in parentheses are 95% confidence limits); format: functional
[8] = system: Rattus norvegicus; assay: The compound was tested in vivo for the inhibition of U-46619-induced bronchoconstriction in rat, 1 hr after oral administration at a dose of 5 mg/Kg.; format: functional
Summary of the method: (§3)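 Male Sprague-Dawley rats received drug suspended in 5% gum arabic orally 1 h before U-46619 (30 µg/kg, iv). Bronchoconstriction was recorded by the Konzett-Rössler method and expressed as percent inhibition versus control, tested with Dunnett's test.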

[9] = system: Rattus norvegicus; assay: The compound was tested in vivo for the inhibition of U-46619-induced bronchoconstriction in rat, 1 hr after oral administration at a dose of 1.25 mg/Kg.; format: functional
Summary of the method: as §3

[10] = system: Cavia porcellus; assay: The compound was tested in vivo for the inhibition of U-46619-induced bronchoconstriction in guinea pig, 1 hr after oral administration at a dose of 1.25 mg/Kg.; format: functional; details: PIG1, po
Summary of the method: as §1

[11] = species on record: Cavia porcellus; assay: Compound was evaluated for inhibition of specific binding of [3H]U-46619 to guinea pig platelet membrane.; format: functional
Summary of the method: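 Guinea pig blood was drawn by cardiac puncture into 0.315% citrate plus 1 mM aspirin (final). PRP platelets were washed in 25 mM Tris-HCl/5 mM MgCl2 pH 7.4, sonicated, and the 100000 g pellet used at 1 mg/mL protein. Membranes were incubated with 4 nM [3H]U-46619 and drug at 25 °C for 30 min, then filtered and counted. The IC50 is for specific binding, with 2–6 replicates per dose.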

[12] = system: Rattus norvegicus; assay: Compound was tested in vivo for the inhibition of U-46619-induced bronchoconstriction in rat, 1 hr after oral administration at a dose of 5 mg/Kg.; format: functional; details: read-out: Inhibition
Summary of the method: as §3

[13] = species on record: Oryctolagus cuniculus; assay: Concentration required to reduced U-46619-induced contraction of the rabbit aorta by 50%; format: functional
[14] = system: Cavia porcellus; assay: Compound was tested in vivo for the inhibition of U-46619-induced bronchoconstriction in guinea pig, 1 hr after oral administration at a dose of 5 mg/Kg.; format: functional; details: PIG1, po, read-out: Inhibition
Summary of the method: as §1

[15] = species on record: Homo sapiens; assay: Concentration required to reduced U-46619-induced aggregation of human platelet by 50%; format: functional
Summary of the method: as §2

[16] = system: Cavia porcellus; assay: compound was tested in vivo for the inhibition of U-46619-induced bronchoconstriction in guinea pig, 1 hr after oral administration at a dose of 1.25 mg/Kg.; format: functional; details: PIG1, po
Summary of the method: as §1

Question: `Cc1c(C)c(C)c(C(CCCCCC(=O)O)c2ccc(F)cc2)c(O)c1C` (stereo unspecified) was tested. Which pIC50 [1] did it give?
Answer: The pIC50 was 6.89.

Question: With `Cc1c(C)c(C=O)c(C)c(C(CCCCCC(=O)O)c2ccccc2)c1O` (stereo unspecified) as the molecule, how does the inhibition in vivo at 5 mg/kg [2] read?
Answer: Its inhibition in vivo at 5 mg/kg is 30%.

Question: What about the pIC50 [3] of the same molecule?
Answer: The pIC50 was 5.85.

Question: And the pIC50 [4]?
Answer: The pIC50 was 6.72.

Question: `Cc1c(C)c(CO)c(C)c(C(CCCCCC(=O)O)c2ccccc2)c1O` (stereo unspecified) was tested. Which pIC50 [1] did it give?
Answer: Its pIC50 is 6.09.

Question: `Cc1c(C)c(C(=O)O)c(C)c(C(CCCCCC(=O)O)c2ccc(F)cc2)c1O` (stereo unspecified) was tested. Which pIC50 [1] did it give?
Answer: Its pIC50 is 5.49.

Question: How did the pIC50 [1] turn out when `Cc1c(C)c(Cl)c(C)c(C(CCCCCC(=O)O)c2ccc(F)cc2)c1O` (stereo unspecified) was run?
Answer: The pIC50 was 6.08.

Question: `COCc1c(C)c(C)c(O)c(C(CCCCCC(=O)O)c2ccc(F)cc2)c1C` (stereo unspecified) was tested. Which pIC50 [1] did it give?
Answer: Its pIC50 is 6.47.

Question: With `Cc1cc(C)c(C(CCCCCC(=O)O)c2ccc(F)cc2)c(O)c1C` (stereo unspecified) as the molecule, how does the pIC50 [1] read?
Answer: Its pIC50 is 6.35.

Question: How did the inhibition in vivo at 0.31 mg/kg [5] turn out when `Cc1c(C)c(CO)c(C)c(C(CCCCCC(=O)O)c2ccc(F)cc2)c1O` (stereo unspecified) was run?
Answer: The inhibition in vivo at 0.31 mg/kg was 57%.

Question: What about the pIC50 [6] of the same molecule?
Answer: Its pIC50 is 7.10.

Question: And the pIC50 [7]?
Answer: The pIC50 was 7.49.

Question: What about the inhibition in vivo at 5 mg/kg [8] of the same molecule?
Answer: Its inhibition in vivo at 5 mg/kg is < 65%.

Question: And the pIC50 [1]?
Answer: The pIC50 was 7.49.

Question: What about the inhibition in vivo at 1.25 mg/kg [9] of the same molecule?
Answer: The inhibition in vivo at 1.25 mg/kg was < 40%.

Question: How did the inhibition in vivo at 0.31 mg/kg [5] turn out when `Cc1c(C)c(C=O)c(C)c(C(CCCCCC(=O)O)c2ccc(F)cc2)c1O` (stereo unspecified) was run?
Answer: Its inhibition in vivo at 0.31 mg/kg is 33%.

Question: And the inhibition in vivo at 5 mg/kg [2]?
Answer: The inhibition in vivo at 5 mg/kg was 84%.

Question: And the pIC50 [3]?
Answer: The pIC50 was 6.51.

Question: What about the inhibition in vivo at 1.25 mg/kg [10] of the same molecule?
Answer: Its inhibition in vivo at 1.25 mg/kg is < 67%.

Question: And the pIC50 [4]?
Answer: Its pIC50 is 8.00.

Question: And the pIC50 [11]?
Answer: The pIC50 was 8.36.

Question: What about the inhibition in vivo at 5 mg/kg [8] of the same molecule?
Answer: The inhibition in vivo at 5 mg/kg was 68%.

Question: What about the inhibition in vivo at 1.25 mg/kg [9] of the same molecule?
Answer: Its inhibition in vivo at 1.25 mg/kg is < 54%.

Question: With `Cc1c(O)c(C(CCCCCC(=O)O)c2ccc(F)cc2)c(C)c2c1CC(=O)C2` (stereo unspecified) as the molecule, how does the inhibition in vivo at 5 mg/kg [2] read?
Answer: The inhibition in vivo at 5 mg/kg was < 42%.

Question: What about the pIC50 [1] of the same molecule?
Answer: Its pIC50 is 7.10.

Question: Which inhibition in vivo at 5 mg/kg [2] does the source give for `CC(=O)c1c(C)c(C)c(O)c(C(CCCCCC(=O)O)c2ccc(F)cc2)c1C` (stereo unspecified) here?
Answer: The inhibition in vivo at 5 mg/kg was 76%.

Question: And the inhibition in vivo at 1.25 mg/kg [10]?
Answer: Its inhibition in vivo at 1.25 mg/kg is 22%.

Question: What about the pIC50 [6] of the same molecule?
Answer: The pIC50 was 7.16.

Question: What about the pIC50 [11] of the same molecule?
Answer: Its pIC50 is 7.10.

Question: And the pIC50 [7]?
Answer: The pIC50 was 6.57.

Question: And the inhibition in vivo at 5 mg/kg [8]?
Answer: Its inhibition in vivo at 5 mg/kg is 42%.

Question: And the pIC50 [1]?
Answer: The pIC50 was 7.10.

Question: With `Cc1c(O)c(C(CCCCCC(=O)O)c2ccc(F)cc2)c(C)c2c1CCC2` (stereo unspecified) as the molecule, how does the inhibition in vivo at 5 mg/kg [12] read?
Answer: The inhibition in vivo at 5 mg/kg was 48%.

Question: What about the pIC50 [13] of the same molecule?
Answer: Its pIC50 is 6.64.

Question: What about the inhibition in vivo at 5 mg/kg [14] of the same molecule?
Answer: The inhibition in vivo at 5 mg/kg was 76%.

Question: What about the pIC50 [15] of the same molecule?
Answer: Its pIC50 is 6.51.

Question: What about the inhibition in vivo at 1.25 mg/kg [16] of the same molecule?
Answer: The inhibition in vivo at 1.25 mg/kg was 37%.

Question: And the pIC50 [1]?
Answer: Its pIC50 is 7.31.

Question: With `Cc1cc(C)c(O)c(C(CCCCCC(=O)O)c2ccc(F)cc2)c1C` (stereo unspecified) as the molecule, how does the pIC50 [1] read?
Answer: Its pIC50 is 6.62.

Question: With `Cc1c(C)c2c(c(C(CCCCCC(=O)O)c3ccc(F)cc3)c1O)CCC2` (stereo unspecified) as the molecule, how does the pIC50 [1] read?
Answer: Its pIC50 is 6.80.

Question: With `Cc1c(C)c2c(c(C(CCCCCC(=O)O)c3ccc(F)cc3)c1O)CCC2=O` (stereo unspecified) as the molecule, how does the inhibition in vivo at 0.31 mg/kg [5] read?
Answer: Its inhibition in vivo at 0.31 mg/kg is -3%.

Question: And the inhibition in vivo at 5 mg/kg [2]?
Answer: Its inhibition in vivo at 5 mg/kg is < 95%.

Question: And the inhibition in vivo at 1.25 mg/kg [10]?
Answer: Its inhibition in vivo at 1.25 mg/kg is 59%.

Question: And the pIC50 [6]?
Answer: The pIC50 was 7.11.

Question: And the pIC50 [11]?
Answer: The pIC50 was 7.89.

Question: And the pIC50 [7]?
Answer: Its pIC50 is 7.57.

Question: And the inhibition in vivo at 5 mg/kg [8]?
Answer: Its inhibition in vivo at 5 mg/kg is 78%.

Question: And the pIC50 [1]?
Answer: Its pIC50 is 7.89.

Question: And the inhibition in vivo at 1.25 mg/kg [9]?
Answer: The inhibition in vivo at 1.25 mg/kg was < 50%.

Question: How did the pIC50 [1] turn out when `CCCCC(=O)c1c(C)c(C)c(O)c(C(CCCCCC(=O)O)c2ccc(F)cc2)c1C` (stereo unspecified) was run?
Answer: Its pIC50 is 6.72.

Question: `CC(=O)c1c(C)c(C)c(C(CCCCCC(=O)O)c2ccc(F)cc2)c(O)c1C` (stereo unspecified) was tested. Which pIC50 [1] did it give?
Answer: The pIC50 was 6.60.

Question: With `Cc1c(C)c(Br)c(C)c(C(CCCCCC(=O)O)c2ccc(F)cc2)c1O` (stereo unspecified) as the molecule, how does the pIC50 [1] read?
Answer: The pIC50 was 6.70.

Question: With `Cc1c(C)c(C(CCCCCC(=O)O)c2ccc(F)cc2)c(O)c(C)c1CO` (stereo unspecified) as the molecule, how does the pIC50 [1] read?
Answer: Its pIC50 is 6.19.

Question: With `Cc1c(C)c2c(c(C(CCCCCC(=O)O)c3ccc(F)cc3)c1O)CCCC2=O` (stereo unspecified) as the molecule, how does the pIC50 [1] read?
Answer: The pIC50 was 7.12.

Question: `Cc1c(C)c(CCO)c(C)c(C(CCCCCC(=O)O)c2ccc(F)cc2)c1O` (stereo unspecified) was tested. Which pIC50 [1] did it give?
Answer: Its pIC50 is 6.60.

Question: `O=C(O)Cc1ccc(CCNS(=O)(=O)c2ccc(Cl)cc2)cc1` [DALTROBAN] was tested. Which inhibition in vivo at 5 mg/kg [2] did it give?
Answer: Its inhibition in vivo at 5 mg/kg is < 84%.

Question: What about the pIC50 [3] of the same molecule?
Answer: Its pIC50 is 6.19.

Question: And the inhibition in vivo at 1.25 mg/kg [10]?
Answer: Its inhibition in vivo at 1.25 mg/kg is 36%.

Question: And the pIC50 [4]?
Answer: The pIC50 was 6.92.

Question: And the inhibition in vivo at 5 mg/kg [8]?
Answer: Its inhibition in vivo at 5 mg/kg is < 73%.

Question: What about the pIC50 [1] of the same molecule?
Answer: Its pIC50 is 7.21.

Source: ChEMBL document CHEMBL1126076, “Synthesis and thromboxane A2/prostaglandin H2 receptor antagonistic activity of phenol derivatives” (J Med Chem, 1992)
